# Active and inactive are the calls of the source. The rule behind the calls is not given here.
# System: not listed separately
# Assay: Antiproliferative activity against mouse B16-F10-Luc-G5 cells assessed as cell growth inhibition measured after 24 hrs by luciferase gene assay
# Assay type: functional, cell-based
# Settings: not given
# Procedure, shortened: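 Luciferase-expressing murine melanoma cells exposed to a concentration series, with gemcitabine as positive control. Growth read by bioluminescence. IC50 is the mean of three experiments, each with three replicates per concentration, reported ± SD.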
row,SMILES,IC50
1,COc1cccc(/C=C/c2ccc(C(=O)Nc3cc(C(=O)NCCN4CCOCC4)n(C)c3)cc2)c1,0.81 µM
2,Cn1cc(NC(=O)c2cc(NC(=O)c3ccc(/C=C/c4ccc(C(F)(F)F)cc4)cc3)cn2C)cc1C(=O)NCCN1CCOCC1,0.16 µM
3,COc1ccc(/C=C/c2ccc(C(=O)Nc3cc(C(=O)Nc4cc(C(=O)NCCN5CCOCC5)n(C(C)C)c4)n(C)c3)cn2)cc1,0.81 µM
4,COc1cccc(/C=C/c2ccc(C(=O)Nc3cc(C(=O)Nc4cc(C(=O)NCCN5CCOCC5)n(C(C)C)c4)n(C)c3)cc2)c1,1.1 µM
5,CC(C)n1cc(NC(=O)c2cc(NC(=O)c3ccc(/C=C/c4ccc(C(F)(F)F)cc4)cc3)cn2C)cc1C(=O)NCCN1CCOCC1,2.16 µM
6,Nc1ccn([C@@H]2O[C@H](CO)[C@@H](O)C2(F)F)c(=O)n1 [GEMCITABINE],11 µM

# System: Hepatocyte
# Assay: Cytotoxicity against rat hepatocytes assessed as change in cell morphology at 7.5 uM measured up to 24 hrs by phase contrast microscopic analysis
# Assay type: cell-based
# Settings: not given
# Procedure, shortened: (§1)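 Primary hepatocyte monolayers exposed to 7.5µM compound over 24 h, with DMSO control. Uptake checked by fluorescence microscopy using red, green and blue filter settings. Morphology assessed by phase contrast with a x20 wet lens, including images at 60 min.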
row,SMILES,Activity
1,Cn1cc(NC(=O)c2cc(NC(=O)c3ccc(/C=C/c4ccc(C(F)(F)F)cc4)cc3)cn2C)cc1C(=O)NCCN1CCOCC1,Non-toxic

# System: not listed separately
# Assay: Potency index, ratio of gemcitabine IC50 to compound IC50 for mouse B16-F10-Luc-G5 cells
# Assay type: functional
# Settings: not given
row,SMILES,Ratio IC50
1,Cn1cc(NC(=O)c2cc(NC(=O)c3ccc(/C=C/c4ccc(C(F)(F)F)cc4)cc3)cn2C)cc1C(=O)NCCN1CCOCC1,70

# Organism: Mus musculus
# Assay: (§2) Antiproliferative activity against mouse B16-F10-Luc-G5 cells assessed as cell growth inhibition at 15.36 ug/ml measured after 24 hrs by luciferase gene assay relative to DMSO control
# Assay type: functional
# Settings: not given
row,SMILES,growth inhibition (GI)
1,Cn1cc(NC(=O)c2cc(NC(=O)c3cc(NC(=O)c4ccc(Cl)cc4Cl)cn3C)cn2C)cc1C(=O)NCCCN1CCOCC1,inactive
2,COc1cccc(C(=O)Nc2nc(C(=O)Nc3cc(C(=O)Nc4cc(C(=O)NCCCN(C)C)n(C)c4)n(C)c3)c(C(C)C)s2)c1,inactive
3,CC(=N)Nc1cc(C(=O)Nc2cc(C(=O)Nc3cc(C(=O)NCCCN(C)C)n(C)c3)n(C)c2)n(C)c1,inactive
4,CC(=O)Nc1cc(C(=O)Nc2cc(C(=O)Nc3cc(C(=O)Nc4cc(C(=O)NCCCN(C)C)n(C)c4)n(CCC(C)C)c3)n(C)c2)n(C)c1,inactive
5,Cn1cc(NC(=O)c2cc(NC(=O)c3ccc(/C=C/c4ccc(F)cc4)cc3)cn2C)cc1C(=O)NCCN1CCOCC1,inactive
6,COc1cccc(/C=C/c2ccc(C(=O)Nc3cc(C(=O)Nc4cc(C(=O)NCCN5CCOCC5)n(C)c4)n(C)c3)cc2)c1,inactive
7,CC(C)CCc1sc(NC(=O)c2cc(NC(=O)c3ccc(/C=C/c4cc5ccccc5nc4Cl)cc3)cn2C)nc1C(=O)NCCN1CCOCC1,inactive
8,CC(=O)Nc1cc(C(=O)Nc2cc(C(=O)Nc3cc(C(=O)NCCCN(C)C)n(C)c3)n(C)c2)c(C)s1,inactive
9,CC(C)n1cc(NC(=O)c2cc(NC(=O)c3cnc4ccccc4n3)cn2C)cc1C(=O)Nc1cc(C(=O)NCCCN(C)C)n(C)c1,inactive
10,CC(=N)Nc1cc(C(=O)Nc2cc(C(=O)Nc3nc(C(=O)NCCCN(C)C)c(CCC(C)C)s3)n(C)c2)n(C)c1,inactive
11,COc1ccc(/C=C(/C(=O)Nc2cc(C(=O)Nc3cc(C(=O)NCCCN(C)C)n(C)c3)n(C)c2)c2ccc(OC)cc2)cc1,inactive
12,Cn1cc(NC(=O)c2cc(NC(=O)c3ccc(/C=C/c4cccc(C(F)(F)F)c4)nc3)cn2C)cc1C(=O)NCCN1CCOCC1,inactive
13,COc1cccc(C(=N)Nc2cc(C(=O)Nc3cc(C(=O)Nc4cc(C(=O)NCCCN5CCOCC5)n(C)c4)n(C)c3)n(C)c2)c1,inactive

# System: not listed separately
# Assay: as §2
# Assay type: functional
# Settings: read-out: GI
row,SMILES,inhibition of growth at 15.36 µg/mL
1,COc1cccc(/C=C/c2ccc(C(=O)Nc3cc(C(=O)NCCN4CCOCC4)n(C)c3)cc2)c1,55%
2,COc1cccc(/C=C/c2ccc(C(=O)Nc3cc(C(=O)Nc4cc(C(=O)NCCC(=N)N)n(C)c4)n(C)c3)cc2)c1,67%
3,COc1ccc(/C=C/c2ccc(C(=O)Nc3cc(C(=O)N4CCN(C)CC4)n(C)c3)cn2)cc1,59%
4,Cn1cc(NC(=O)c2cc(NC(=O)c3ccc(/C=C/c4ccc(C(F)(F)F)cc4)cc3)cn2C)cc1C(=O)NCCN1CCOCC1,77%
5,Cn1cc(NC(=O)c2cc(NC(=O)c3ccc(/C=C/c4ccc5nonc5c4)cc3)cn2C)cc1C(=O)NCCN1CCOCC1,30.9%
6,COc1cccc(C(=N)Nc2cc(C(=O)Nc3cc(C(=O)Nc4nc(C(=O)NCCCN(C)C)c(CCC(C)C)s4)n(C)c3)n(C)c2)c1,34%
7,CCC(C)n1cc(NC(=O)c2cc(NC(=O)c3ccc(/C=C/c4ccc(OC)cc4)nc3)cn2C)cc1C(=O)NCCN1CCOCC1 (stereo not drawn),84%
8,Cn1cc(NC(=O)c2cc(NC(=O)c3ccc(/C=C/c4cccc(F)c4)cc3)cn2C)cc1C(=O)NCCN1CCOCC1,46%
9,Cn1cc(NC(=O)c2cc(NC(=O)c3ccc(/C=C/c4ccc5nsnc5c4)cc3)cn2C)cc1C(=O)NCCN1CCOCC1,37%
10,COc1ccc(/C=C/c2ccc(C(=O)Nc3cc(C(=O)Nc4cc(C(=O)NCCN5CCOCC5)n(C(C)C)c4)n(C)c3)cn2)cc1,83%
11,COc1cccc(C(=N)Nc2ccc(C(=O)Nc3cc(C(=O)Nc4cc(C(=O)NCCN5CCOCC5)n(C)c4)n(C)c3)cc2)c1,77%
12,COc1ccc(/C=C/c2ccc(C(=O)Nc3cc(C(=O)Nc4cc(C(=O)NCCN5CCOCC5)n(C)c4)n(C)c3)cn2)cc1,44%
13,Cn1cc(NC(=O)c2ccc(/C=C/c3cnc4ccccc4c3)cc2)cc1C(=O)NCCN1CCOCC1,72%
14,COc1cccc(/C=C/c2ccc(C(=O)Nc3cc(C(=O)N4CCN(C)CC4)n(C)c3)cc2)c1,76%
15,CSc1ccc(/C=C/c2ccc3cc(C(=O)Nc4cc(C(=O)Nc5cc(C(=O)NCCN6CCOCC6)n(C)c5)n(C)c4)ccc3n2)cc1,19%
16,CC(C)c1nc(N)sc1C(=O)Nc1cc(C(=O)Nc2cc(C(=O)NCCN3CCOCC3)n(C)c2)n(C)c1,57%
17,COc1cccc(C(=N)Nc2cc(C(=O)Nc3cc(C(=O)Nc4nc(C(=O)NCCCN(C)C)c(C(C)C)s4)n(C)c3)n(C)c2)c1,34%
18,CCC(C)n1cc(NC(=O)c2ccc(/C=C/c3ccc(OC)cc3)nc2)cc1C(=O)Nc1cc(C(=O)NCCN2CCOCC2)n(C)c1 (stereo not drawn),84%
19,CC(C)c1sc(N)nc1C(=O)Nc1cc(C(=O)NCCN2CCOCC2)n(C)c1,2.2%
20,COc1cccc(/C=C/c2ccc(C(=O)Nc3cc(C(=O)Nc4cc(C(=O)NCCN5CCOCC5)n(C(C)C)c4)n(C)c3)cc2)c1,88%
21,COc1ccc(/C=C/c2ccc(C(=O)Nc3cc(C(=O)Nc4cc(C(=O)NCCN5CCOCC5)n(C)c4)n(C(C)C)c3)cn2)cc1,85%
22,CC(C)n1cc(NC(=O)c2cc(NC(=O)c3cnc(Cl)c(Cl)c3)cn2C)cc1C(=O)Nc1cc(C(=O)NCCCN(C)C)n(C)c1,16.1%
23,Cc1sc(NC(=O)c2ccc3c(c2)C(=O)c2ccccc2C3=O)cc1C(=O)Nc1cc(C(=O)Nc2cc(C(=O)NCCCN(C)C)n(C)c2)n(CCC(C)C)c1,40%

# System: not listed separately
# Assay: Drug internalization in nucleus of mouse B16-F0-luc cells at 250 uM measured after 1 hr by DAPI staining based fluorescence microscopic analysis
# Assay type: ADME
# Settings: not given
# Procedure, shortened: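 B16-F0-luc mouse melanoma cells exposed to the fluorescent S-MGB probe at two concentrations for 1 hr, with DMSO-only and Hoechst 33342 nuclear-stain controls. Examined live on an inverted fluorescence microscope (x20 objective) under brightfield and UV or DAPI filter sets. Nuclear localisation judged by overlaying fluorescence on brightfield images. Two experiments with separately prepared cells.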
row,SMILES,Drug uptake
1,CCOc1ccc(-c2nc3cc(-c4nc5cc(N6CCN(C)CC6)ccc5[nH]4)ccc3[nH]2)cc1.Cl.Cl.Cl,Active

# System: Hepatocyte
# Assay: Cytotoxicity against rat hepatocytes assessed as reduction in cell viability at 7.5 uM measured up to 24 hrs
# Assay type: cell-based
# Settings: not given
row,SMILES,Activity
1,Cn1cc(NC(=O)c2cc(NC(=O)c3ccc(/C=C/c4ccc(C(F)(F)F)cc4)cc3)cn2C)cc1C(=O)NCCN1CCOCC1,Non-toxic

# System: Hepatocyte
# Assay: Cellular uptake in rat hepatocytes at 7.5 uM measured after 24 hrs by fluorescence analysis
# Assay type: ADME, cell-based
# Settings: not given
# Procedure, shortened: as §1
row,SMILES,Drug uptake
1,Cn1cc(NC(=O)c2cc(NC(=O)c3ccc(/C=C/c4ccc(C(F)(F)F)cc4)cc3)cn2C)cc1C(=O)NCCN1CCOCC1,Not Active

# System: not listed separately
# Assay: Drug internalization in nucleus of mouse B16-F0-luc cells at 3 and 30 ug/ml measured after 1 hr by DAPI staining based fluorescence microscopic analysis
# Assay type: ADME
# Settings: not given
row,SMILES,Drug uptake
1,CN(C)c1ccc(/C=C/c2ccc(C(=O)Nc3cc(C(=O)Nc4cc(C(=O)NCCN5CCOCC5)n(C)c4)n(C)c3)cn2)cc1,Dose-dependent effect

# Reference: ChEMBL document CHEMBL3822427, “An evaluation of Minor Groove Binders as anti-lung cancer therapeutics” (Bioorg Med Chem Lett, 2016)
